Measurements as given in ChEMBL document CHEMBL1143620, “Discovery of diphenyloxazole and Ndelta-Z-ornithine derivatives as highly potent and selective human prostaglandin EP(4) receptor antagonists” (J Med Chem, 2005).

Legend:
[1] = target: T1, Prostaglandin E2 receptor EP1 subtype (Homo sapiens, UniProt P34995); assay: Inhibition of [3H]-PGE-2 binding to human prostanoid EP1 receptor
T1 sequence (P34995 whole entry): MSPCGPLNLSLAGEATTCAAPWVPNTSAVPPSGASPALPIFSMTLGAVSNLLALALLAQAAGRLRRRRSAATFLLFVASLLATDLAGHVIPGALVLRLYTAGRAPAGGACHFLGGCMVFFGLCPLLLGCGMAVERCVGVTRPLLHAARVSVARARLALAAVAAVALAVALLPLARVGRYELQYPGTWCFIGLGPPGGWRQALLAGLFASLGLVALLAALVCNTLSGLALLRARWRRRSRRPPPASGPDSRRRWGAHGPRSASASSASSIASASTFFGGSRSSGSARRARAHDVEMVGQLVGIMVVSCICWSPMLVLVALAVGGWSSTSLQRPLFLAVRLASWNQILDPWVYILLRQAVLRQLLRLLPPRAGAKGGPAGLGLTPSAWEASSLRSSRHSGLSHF

[2] = target: Prostaglandin E2 receptor EP2 subtype (Homo sapiens, UniProt P43116); assay: Inhibition of [3H]PGE-2 binding to human prostanoid EP2 receptor
[3] = target: T2, Prostaglandin D2 receptor (Homo sapiens, UniProt Q13258); assay: Inhibition of [3H]PGD-2 binding to human prostanoid DP receptor
T2 sequence (Q13258 whole entry): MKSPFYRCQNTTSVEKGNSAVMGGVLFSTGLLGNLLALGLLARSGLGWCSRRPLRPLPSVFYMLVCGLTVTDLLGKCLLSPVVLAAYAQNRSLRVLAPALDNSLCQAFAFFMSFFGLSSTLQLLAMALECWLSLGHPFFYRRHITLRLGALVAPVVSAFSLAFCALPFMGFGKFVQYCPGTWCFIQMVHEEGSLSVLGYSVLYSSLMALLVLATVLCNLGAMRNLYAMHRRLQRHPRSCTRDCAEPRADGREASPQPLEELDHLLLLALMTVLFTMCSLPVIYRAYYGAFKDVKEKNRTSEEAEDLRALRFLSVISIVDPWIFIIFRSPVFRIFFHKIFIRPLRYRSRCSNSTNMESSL

Thromboxane A2 receptor = target: T3, Thromboxane A2 receptor (Homo sapiens, UniProt P21731); assay: Inhibition of [3H]SQ-29,548 binding to human prostanoid TP receptor
T3 sequence (P21731 whole entry): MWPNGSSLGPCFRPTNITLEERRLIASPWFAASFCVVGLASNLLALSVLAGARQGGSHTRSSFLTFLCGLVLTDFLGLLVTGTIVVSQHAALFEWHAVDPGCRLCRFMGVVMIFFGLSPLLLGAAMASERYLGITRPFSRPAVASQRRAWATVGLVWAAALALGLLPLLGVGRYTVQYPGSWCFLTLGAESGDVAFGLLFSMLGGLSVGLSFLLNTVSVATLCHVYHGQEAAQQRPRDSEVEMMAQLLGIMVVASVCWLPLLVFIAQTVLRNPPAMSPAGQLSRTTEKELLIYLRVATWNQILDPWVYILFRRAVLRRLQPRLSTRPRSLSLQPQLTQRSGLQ

[4] = target: Prostaglandin E2 receptor EP4 subtype (Homo sapiens, UniProt P35408); assay: Inhibition of [3H]PGE-2 binding to human prostanoid EP4 receptor
[5] = target: T4, Prostaglandin E2 receptor EP3 subtype (Homo sapiens, UniProt P43115); assay: Inhibition of [3H]PGE-2 binding to human prostanoid EP3 receptor
T4 sequence (P43115 whole entry): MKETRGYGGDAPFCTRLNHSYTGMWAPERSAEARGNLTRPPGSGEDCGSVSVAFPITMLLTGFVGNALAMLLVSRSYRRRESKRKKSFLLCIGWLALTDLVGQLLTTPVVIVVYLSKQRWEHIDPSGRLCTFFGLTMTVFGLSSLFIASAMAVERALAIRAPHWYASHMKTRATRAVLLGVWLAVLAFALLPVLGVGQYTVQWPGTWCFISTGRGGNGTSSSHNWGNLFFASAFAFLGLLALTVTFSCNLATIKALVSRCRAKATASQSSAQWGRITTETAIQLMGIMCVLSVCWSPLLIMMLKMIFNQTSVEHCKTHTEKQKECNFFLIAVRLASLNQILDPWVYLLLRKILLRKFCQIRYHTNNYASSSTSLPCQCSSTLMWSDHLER

[6] = target: Prostaglandin F2-alpha receptor (Homo sapiens, UniProt P43088); assay: Inhibition of [3H]PGF-2 binding to human prostanoid FP receptor
Prostacyclin receptor = Prostacyclin receptor (Homo sapiens, UniProt P43119); assay: Inhibition of [3H]iloprost binding to human prostanoid IP receptor
[7] = target: Prostaglandin E2 receptor EP4 subtype (Rattus norvegicus, UniProt P43114); assay: Inhibition of rat prostanoid EP4 receptor
[8] = Bioavailability in rat at 0.32 mg/kg after po administration (n=3); type: ADME, organism-based; settings: in vivo
[9] = Half life in dog after iv administration (n=2-3); type: ADME, organism-based, Canis lupus familiaris; settings: in vivo
[10] = Maximal plasma concentration in dogs after 0.32 mg/kg oral dose, n=3; type: ADME, organism-based, Canis lupus familiaris; set-up: dose 0.32 mg/kg, route oral; settings: dog
Summary of the method: (§1)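 Single oral doses, n = 3 animals per dose. Peak plasma level reported in ng/mL, with oral bioavailability given as F (%). Values are mean ± SE.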

[11] = Clearance in rat after iv administration (n=2-3); type: ADME, organism-based; settings: in vivo
[12] = Clearance in dog after iv administration (n=2-3); type: ADME, organism-based, Canis lupus familiaris; settings: in vivo
[13] = Half life in rat after iv administration (n=2-3); type: ADME, organism-based; settings: in vivo
[14] = Bioavailability in dog at 0.32 mg/kg after po administration (n=3); type: ADME, organism-based, Canis lupus familiaris; settings: in vivo; summary of the method: as §1
[15] = Maximal plasma concentration in rats after 10 mg/kg oral dose n=3; type: ADME, organism-based; set-up: dose 10 mg/kg, route oral; settings: rat
[16] = Maximal plasma concentration in dogs after 3.2 mg/kg oral dose, n=3; type: ADME, organism-based, Canis lupus familiaris; set-up: dose 3.2 mg/kg, route oral; settings: dog; summary of the method: as §1
[17] = Bioavailability in rat (dose 10 mg/kg p.o.); type: ADME, organism-based; settings: in vivo, po
[18] = Bioavailability in dog at 3.2 mg/kg after po administration (n=3); type: ADME, organism-based, Canis lupus familiaris; settings: in vivo; summary of the method: as §1
[19] = Bioavailability in dog at 0.10 mg/kg after po administration (n=3); type: ADME, organism-based, Canis lupus familiaris; settings: in vivo, 0.1 mg/kg; summary of the method: as §1
[20] = Maximal plasma concentration in dogs after 0.1 mg/kg oral dose, n=3; type: ADME, organism-based, Canis lupus familiaris; set-up: dose 0.1 mg/kg, route oral; settings: dog; summary of the method: as §1

Sequence of Prostaglandin F2-alpha receptor (P43088 whole entry): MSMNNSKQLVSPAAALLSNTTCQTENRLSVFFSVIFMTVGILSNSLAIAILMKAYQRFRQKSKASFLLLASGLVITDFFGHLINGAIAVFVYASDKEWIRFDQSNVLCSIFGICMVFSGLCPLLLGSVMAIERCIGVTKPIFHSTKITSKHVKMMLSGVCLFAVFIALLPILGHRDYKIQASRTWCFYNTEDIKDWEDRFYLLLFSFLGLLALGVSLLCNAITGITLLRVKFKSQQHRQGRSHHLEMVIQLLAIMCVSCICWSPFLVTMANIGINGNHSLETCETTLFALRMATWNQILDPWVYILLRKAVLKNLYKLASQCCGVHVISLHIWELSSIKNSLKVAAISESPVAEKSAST
Sequence of Prostaglandin E2 receptor EP2 subtype (P43116 whole entry): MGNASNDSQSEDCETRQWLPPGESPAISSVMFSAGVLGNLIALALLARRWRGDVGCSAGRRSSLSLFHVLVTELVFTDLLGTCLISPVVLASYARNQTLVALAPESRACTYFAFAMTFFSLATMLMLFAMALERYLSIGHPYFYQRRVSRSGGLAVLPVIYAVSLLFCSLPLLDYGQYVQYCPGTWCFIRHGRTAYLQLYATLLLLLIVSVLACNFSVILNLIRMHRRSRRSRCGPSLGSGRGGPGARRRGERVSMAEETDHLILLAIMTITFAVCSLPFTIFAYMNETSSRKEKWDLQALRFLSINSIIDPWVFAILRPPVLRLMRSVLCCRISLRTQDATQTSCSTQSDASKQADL
Sequence of Prostaglandin E2 receptor EP4 subtype (Homo sapiens, UniProt P35408) (P35408 whole entry): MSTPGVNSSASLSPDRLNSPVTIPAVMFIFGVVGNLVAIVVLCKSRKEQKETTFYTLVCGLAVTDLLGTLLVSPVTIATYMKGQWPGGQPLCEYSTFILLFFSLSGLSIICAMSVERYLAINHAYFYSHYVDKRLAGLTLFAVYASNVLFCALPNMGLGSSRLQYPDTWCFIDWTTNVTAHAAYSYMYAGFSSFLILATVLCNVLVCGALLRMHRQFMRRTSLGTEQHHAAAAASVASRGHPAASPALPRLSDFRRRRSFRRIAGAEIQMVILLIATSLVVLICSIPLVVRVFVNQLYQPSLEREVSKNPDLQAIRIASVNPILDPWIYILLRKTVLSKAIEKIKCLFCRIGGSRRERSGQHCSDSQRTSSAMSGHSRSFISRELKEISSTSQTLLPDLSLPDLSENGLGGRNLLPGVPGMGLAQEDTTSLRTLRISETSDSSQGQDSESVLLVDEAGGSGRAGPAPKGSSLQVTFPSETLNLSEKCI
Sequence of Prostacyclin receptor (P43119 whole entry): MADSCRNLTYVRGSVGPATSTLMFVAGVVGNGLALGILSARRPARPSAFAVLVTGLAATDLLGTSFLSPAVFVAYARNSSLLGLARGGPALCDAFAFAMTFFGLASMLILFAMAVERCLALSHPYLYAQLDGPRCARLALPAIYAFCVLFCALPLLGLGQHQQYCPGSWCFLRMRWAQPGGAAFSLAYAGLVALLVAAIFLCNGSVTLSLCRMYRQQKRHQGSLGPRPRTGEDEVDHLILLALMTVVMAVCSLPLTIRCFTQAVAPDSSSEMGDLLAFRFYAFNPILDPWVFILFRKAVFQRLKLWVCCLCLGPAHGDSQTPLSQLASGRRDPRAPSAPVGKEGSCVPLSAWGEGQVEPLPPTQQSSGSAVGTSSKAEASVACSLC
Sequence of Prostaglandin E2 receptor EP4 subtype (Rattus norvegicus, UniProt P43114) (P43114 whole entry): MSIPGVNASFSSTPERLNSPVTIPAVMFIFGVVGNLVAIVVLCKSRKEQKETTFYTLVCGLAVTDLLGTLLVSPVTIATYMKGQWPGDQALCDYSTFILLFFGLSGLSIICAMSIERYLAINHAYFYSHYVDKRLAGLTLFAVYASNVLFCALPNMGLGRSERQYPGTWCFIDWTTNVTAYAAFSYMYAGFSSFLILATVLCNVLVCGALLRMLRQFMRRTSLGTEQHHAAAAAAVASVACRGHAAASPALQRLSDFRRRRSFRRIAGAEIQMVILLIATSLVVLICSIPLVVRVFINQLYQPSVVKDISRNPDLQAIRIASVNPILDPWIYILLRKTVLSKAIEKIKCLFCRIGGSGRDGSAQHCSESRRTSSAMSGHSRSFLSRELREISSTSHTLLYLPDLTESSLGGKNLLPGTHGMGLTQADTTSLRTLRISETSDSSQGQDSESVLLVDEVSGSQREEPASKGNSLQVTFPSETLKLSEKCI

SMILES | Ki [1] | Ki [2] | Ki [3] | Ki (Thromboxane A2 receptor) | Ki [4] | Ki [5] | Ki [6] | Ki (Prostacyclin receptor) | half-life [9] | clearance [12] | half-life [13] | other results
O=C(NOCc1ccccc1)c1cccc(C[C@@H]2CCCC=C2c2nc(-c3ccccc3)c(-c3ccccc3)o2)c1 | > 3 µM | > 3 µM | > 1 µM | > 1 µM | 0.00068 µM | > 3 µM | > 1 µM | > 3 µM |  |  |  | 
O=C(O)CCCCCNC(=O)[C@H](CCCNC(=O)OCc1ccccc1)NC(=O)c1cc2ccccc2o1 | > 10 µM | > 10 µM | > 10 µM | > 10 µM | 0.00091 µM | > 10 µM | > 10 µM | > 10 µM |  |  |  | Ki [7]: 0.0051 µM
O=C([O-])COc1cccc(C[C@@H]2CCCC=C2c2nc(-c3ccccc3)c(-c3ccccc3)o2)c1.[Na+] |  |  |  |  | 1.02 µM | > 1 µM |  |  | 3 h | 1.59 mL/min/kg | 6.6 h | bioavailability [8]: 50%; Cmax [10]: 592 ng/mL; Cl [11]: 17.7 mL/min/kg; bioavailability [14]: 72%
O=C(O)Cc1cccc(C[C@@H]2CCCC=C2c2nc(-c3ccccc3)c(-c3ccccc3)o2)c1 |  |  |  |  | 0.05 µM |  |  | 0.17 µM |  |  |  | 
O=C(NCCC[C@H](NC(=O)c1cc2ccccc2[nH]1)C(=O)N[C@@H](Cc1ccccc1)C(=O)O)OCc1ccccc1 | > 1 µM | > 1 µM | > 1 µM | > 1 µM | 0.043 µM | > 1 µM | > 1 µM | > 1 µM |  |  |  | 
O=C(O)c1cccc(C[C@@H]2CCCC=C2c2nc(-c3ccccc3)c(-c3ccccc3)o2)c1 | 2.5 µM | > 3 µM | > 3 µM | > 3 µM | 0.0055 µM | > 3 µM | > 3 µM | 0.61 µM | 5.5 h | 0.52 mL/min/kg | 4 h | bioavailability [19]: 25%; Cmax [15]: 9100 ng/mL; clearance [11]: 11.2 mL/min/kg; bioavailability [17]: 99%; Cmax [20]: 57.3 ng/mL
O=C(O)CCCCCNC(=O)[C@H](CCCCNC(=O)OCc1ccccc1)NC(=O)c1cc2ccccc2o1 |  |  |  |  | 0.0084 µM |  |  |  |  |  |  | 

Further compounds by falling Ki [4], results first:

Ki [1] | Ki [2] | Ki [3] | Ki (Thromboxane A2 receptor) | Ki [4] | Ki [5] | Ki [6] | Ki (Prostacyclin receptor) | half-life [9] | clearance [12] | half-life [13] | SMILES | other results
 |  |  |  | 0.24 µM |  |  |  |  |  |  | O=C(O)CCCCCNC(=O)[C@@H](CCCCNC(=O)OCc1ccccc1)NC(=O)c1cc2ccccc2o1 | 
 |  |  |  | 0.08 µM |  |  |  |  |  |  | CN(Cc1ccccc1)C(=O)[C@H](Cc1ccccc1)NC(=O)[C@H](CCCNC(=O)OCc1ccccc1)NC(=O)c1cc2ccccc2[nH]1 | 
> 3 µM | > 3 µM | > 3 µM | > 3 µM | 0.0003 µM | > 3 µM | > 3 µM | > 3 µM | 5.5 h | 0.52 mL/min/kg | 4.4 h | O=C(NS(=O)(=O)Cc1ccccc1)c1cccc(C[C@@H]2CCCC=C2c2nc(-c3ccccc3)c(-c3ccccc3)o2)c1 | Cmax [15]: 2100 ng/mL; Cmax [16]: 8200 ng/mL; clearance [11]: 10.2 mL/min/kg; bioavailability [17]: 51%; bioavailability [18]: 97%; Ki [7]: 0.00074 µM
